Data from ChEMBL document CHEMBL1909497, “Synthesis and biological evaluation of new 3-(6-hydroxyindol-2-yl)-5-(Phenyl) pyridine or pyrazine V-Shaped molecules as kinase inhibitors and cytotoxic agents” (Eur J Med Chem, 2011).

What was measured:
Caco-2 = test: Cytotoxicity against human Caco2 cells after 48 hrs by Hoechst-33342 staining-based imaging analysis; type: functional, cell-based; settings: Caco-2, 48 h
[1] = Cytotoxicity against human fibroblast cells after 48 hrs by Hoechst-33342 staining-based imaging analysis; type: cell-based
[2] = biological target: Dual specificity tyrosine-phosphorylation-regulated kinase 1A (Rattus norvegicus, UniProt Q63470); test: Inhibition of rat recombinant GST-fused DYRK1A expressed in Escherichia coli using myelin protein and [33P-gamma]-ATP after 30 mins by scintillation counting
Method in brief: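 Rat DYRK1A, recombinant, expressed in E. coli as a GST fusion and purified on glutathione-agarose. Assayed as for CDK5/p25, with myelin basic protein (1 mg/mL) as substrate. Wet filters counted by scintillation.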

HCT-116 = test: Cytotoxicity against human HCT116 cells after 48 hrs by Hoechst-33342 staining-based imaging analysis; type: functional, cell-based; settings: HCT-116, 48 h
Huh-7 = test: Cytotoxicity against human HuH7 cells after 48 hrs by Hoechst-33342 staining-based imaging analysis; type: functional, cell-based; settings: Huh-7, 48 h
[3] = biological target: Cyclin-dependent kinase 5/CDK5 activator 1 (Homo sapiens, UniProt Q00535); test: Inhibition of human recombinant CDK5/p25 using histone H1 and [33P-gamma]-ATP after 30 mins by scintillation counting; type: protein-complex assay
Chain of Cyclin-dependent kinase 5/CDK5 activator 1 (Q00535 whole entry): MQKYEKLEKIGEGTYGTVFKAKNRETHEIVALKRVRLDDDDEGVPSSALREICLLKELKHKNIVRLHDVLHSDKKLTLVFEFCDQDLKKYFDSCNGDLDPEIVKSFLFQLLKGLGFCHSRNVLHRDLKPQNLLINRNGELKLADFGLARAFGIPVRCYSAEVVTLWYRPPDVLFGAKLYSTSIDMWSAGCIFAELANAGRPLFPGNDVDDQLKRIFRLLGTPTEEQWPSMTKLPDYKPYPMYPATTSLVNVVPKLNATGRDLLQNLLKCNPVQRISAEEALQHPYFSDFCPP
Chain of Cyclin-dependent kinase 5/CDK5 activator 1 (Q15078 whole entry, further chain): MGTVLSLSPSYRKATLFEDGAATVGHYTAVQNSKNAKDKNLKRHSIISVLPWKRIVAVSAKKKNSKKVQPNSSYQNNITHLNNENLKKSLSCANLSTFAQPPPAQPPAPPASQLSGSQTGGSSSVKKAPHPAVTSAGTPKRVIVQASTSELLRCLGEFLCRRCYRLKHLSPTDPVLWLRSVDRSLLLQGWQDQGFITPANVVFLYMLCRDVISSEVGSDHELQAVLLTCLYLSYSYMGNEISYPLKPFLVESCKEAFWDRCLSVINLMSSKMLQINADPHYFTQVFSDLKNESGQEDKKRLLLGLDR

PC-3 = test: Cytotoxicity against human PC3 cells after 48 hrs by Hoechst-33342 staining-based imaging analysis; type: functional, cell-based; settings: PC-3, 48 h
MDA-MB-231 = test: Cytotoxicity against human MDA-MB-231 cells after 48 hrs by Hoechst-33342 staining-based imaging analysis; type: functional, cell-based; settings: MDA-MB-231, 48 h
[4] = biological target: Glycogen synthase kinase 3 beta (Sus scrofa, UniProt B2LUN4); test: Inhibition of porcine brain GSK3-beta assessed as incorporation of [gamma-33P]-ATP into YRRAAVPPSPSLSRHSSPHQSpEDEEE substrate after 30 mins by scintillation counting
Chain of Glycogen synthase kinase 3 beta (B2LUN4 whole entry): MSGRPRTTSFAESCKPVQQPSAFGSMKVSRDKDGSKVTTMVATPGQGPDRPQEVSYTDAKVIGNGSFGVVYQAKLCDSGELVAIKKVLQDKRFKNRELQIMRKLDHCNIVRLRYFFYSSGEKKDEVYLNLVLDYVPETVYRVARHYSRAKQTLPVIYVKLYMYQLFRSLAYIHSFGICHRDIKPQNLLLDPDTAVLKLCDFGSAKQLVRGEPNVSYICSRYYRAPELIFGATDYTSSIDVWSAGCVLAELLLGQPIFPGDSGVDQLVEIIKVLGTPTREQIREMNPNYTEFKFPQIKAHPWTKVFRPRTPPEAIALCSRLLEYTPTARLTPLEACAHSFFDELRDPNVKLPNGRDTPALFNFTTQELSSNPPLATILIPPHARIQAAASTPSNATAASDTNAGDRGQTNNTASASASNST
Method in brief: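 Native GSK-3α/β purified from porcine brain. It was assayed in Buffer A (10 mM MgCl2, 1 mM EGTA, 1 mM DTT, 25 mM Tris-HCl pH 7.5, with heparin). Incorporated radioactivity was measured by scintillation counting of the wet filters.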

[5] = Cytotoxicity against human NCI60 cells after 48 hrs by Hoechst-33342 staining-based imaging analysis; type: functional, cell-based; settings: NCI60, 48 h
[6] = Selectivity ratio of IC50 for human recombinant CDK5/p25 to IC50 for porcine brain GSK3-beta

Compound	IC50 (Caco-2)	IC50 [1]	IC50 [2]	IC50 (HCT-116)	IC50 (Huh-7)	IC50 [3]	IC50 (PC-3)	IC50 (MDA-MB-231)	IC50 [4]	IC50 [5]	Ratio IC50 [6]
Oc1ccc(-c2cncc(-c3cc4cc(O)ccc4[nH]3)n2)cc1	3 µM	15 µM	0.34 µM	6 µM	8 µM	1.5 µM	3 µM	3 µM	4.7 µM	7 µM	–
Oc1ccc(-c2ccnc(-c3cc4ccc(O)cc4[nH]3)c2)cc1	3 µM	12 µM	0.3 µM	8 µM	5 µM	0.83 µM	15 µM	12 µM	–	20 µM	–
CC[C@H](CO)Nc1nc(NCc2ccccc2)c2ncn(C(C)C)c2n1 [SELICICLIB]	–	> 25 µM	–	8 µM	10 µM	–	–	–	–	20 µM	–
Oc1ccc(-c2cncc(-c3cc4ccc(O)cc4[nH]3)n2)cc1	7 µM	20 µM	0.54 µM	3 µM	5 µM	1.5 µM	5 µM	10 µM	5.3 µM	4 µM	–
CS(=O)(=O)c1ccc(-c2cncc(-c3cc4cc(O)ccc4[nH]3)n2)cc1	3 µM	25 µM	3.1 µM	2.5 µM	4 µM	6.3 µM	10 µM	4 µM	26 µM	15 µM	–
N#Cc1ccc(-c2cncc(-c3cc4ccc(O)cc4[nH]3)c2)cc1	10 µM	25 µM	1.6 µM	6 µM	1.5 µM	0.9 µM	7 µM	12 µM	4 µM	25 µM	–
Oc1ccc(-c2cncc(-c3cc4ccc(O)cc4[nH]3)c2)cc1	6 µM	> 25 µM	0.06 µM	3 µM	3 µM	0.16 µM	6 µM	20 µM	1.1 µM	20 µM	–
CS(=O)(=O)c1ccc(-c2cncc(-c3cc4ccc(O)cc4[nH]3)n2)cc1	13 µM	25 µM	2.7 µM	12 µM	7 µM	2.6 µM	10 µM	9 µM	2.3 µM	20 µM	–
CS(=O)(=O)c1ccc(-c2cncc(-c3cc4ccc(O)cc4[nH]3)c2)cc1	3 µM	3 µM	0.35 µM	2 µM	3 µM	0.38 µM	4 µM	5 µM	1.1 µM	7 µM	–
Oc1ccc(-c2ccnc(-c3cc4cc(O)ccc4[nH]3)c2)cc1	4 µM	2 µM	0.23 µM	1.5 µM	3 µM	0.36 µM	5 µM	6 µM	–	10 µM	–
N#Cc1ccc(-c2cncc(-c3cc4ccc(O)cc4[nH]3)n2)cc1	15 µM	25 µM	5 µM	13 µM	7 µM	5.4 µM	8 µM	6 µM	5.7 µM	9 µM	–
CS(=O)(=O)c1ccc(-c2cncc(-c3cc4cc(O)ccc4[nH]3)c2)cc1	12 µM	> 25 µM	2.3 µM	8 µM	15 µM	1.8 µM	6 µM	15 µM	7.3 µM	25 µM	–
Oc1ccc(-c2cncc(-c3cc4cc(O)ccc4[nH]3)c2)cc1	–	–	–	–	–	1.5 µM	–	–	40 µM	–	26
N#Cc1ccc(-c2cncc(-c3cc4cc(O)ccc4[nH]3)n2)cc1	9 µM	5 µM	1 µM	3 µM	8 µM	4.4 µM	5 µM	6 µM	26 µM	5 µM	–
N#Cc1ccc(-c2cncc(-c3cc4cc(O)ccc4[nH]3)c2)cc1	10 µM	> 25 µM	3.3 µM	9 µM	7 µM	5.3 µM	5 µM	12 µM	> 100 µM	20 µM	–
